Experimental data gathered from unrelated publications.
Compare with care: the assays were run in different laboratories.
Action: inhibitor
CDK5 with p25: Cyclin-dependent kinase 5, with p25 (CDK5, Homo sapiens, UniProt Q00535)
CDK5: Cyclin-dependent kinase 5 (CDK5, Homo sapiens, UniProt Q00535)
CDK5 with p35: Cyclin-dependent kinase 5, with p35 (CDK5, Homo sapiens, UniProt Q00535)

For `COc1cc(-c2cc(-c3ccc(N4CCNCC4)cc3)cnc2C)cc(OC)c1OC`, the inhibition was 3% (CDK5 with p25; enzyme activity; 1 µM).
For `Nc1nc(Nc2ccc(S(N)(=O)=O)cc2)sc1C(=O)c1ccccc1[N+](=O)[O-]`, the inhibition was 95 to 96% (CDK5; enzyme activity; 0.1 µM).
With `CC[C@H](C)[C@H](NC(=O)[C@H](CCC(N)=O)NC(=O)[C@H](CC(C)C)NC(=O)[C@H](CCSC)NC(=O)[C@H](CCCCN)NC(=O)[C@H](CO)NC(=O)[C@H](CO)NC(=O)[C@H](CCSC)NC(=O)[C@H](CC(C)C)NC(=O)[C@H](CC(N)=O)NC(=O)[C@@H](NC(=O)[C@@H](NC(=O)[C@H](CO)NC(=O)[C@H](CC(C)C)NC(=O)[C@H](CS)NC(=O)[C@H](CCCNC(=N)N)NC(=O)[C@H](CC(=O)O)NC(=O)[C@H](Cc1c[nH]c2ccccc12)NC(=O)[C@H](Cc1ccccc1)NC(=O)[C@H](C)NC(=O)[C@H](CCC(=O)O)NC(=O)[C@@H](N)CCCCN)C(C)C)[C@@H](C)CC)C(=O)N[C@@H](CC(N)=O)C(=O)N[C@@H](C)C(=O)O` the inhibition was 59% (CDK5 with p25; enzyme activity; radiometric; 250 µM).
The inhibition of `Cc1ccc(-n2nc(C(C)(C)C)cc2NC(=O)Nc2ccc(OCCN3CCOCC3)c3ccccc23)cc1` is reported as 1% (CDK5 with p25; enzyme activity; 10 µM).
The inhibition of `CNc1cc(Oc2cc(C(=O)Nc3cc(N4CCN(C)CC4)cc(C(F)(F)F)c3)ccc2C)ncn1` is reported as -37.2% (CDK5; target engagement in cells; chemoproteomics; Huh-7; 1 µM).
For `CN(C)C1CCN(CC#Cc2nn(C3CCCC3)c3nc(NCc4ccccc4)ncc23)C1` (centres unmarked), the inhibition was 1% (CDK5 with p25; enzyme activity; FRET; 0.1 µM).
With `COc1cc2ncnc(Nc3ccc(Oc4ccccc4)cc3C)c2cc1OC` the inhibition was 7% (CDK5 with p35; enzyme activity; 1 µM).
With `CN1CC(Oc2cnc(C#N)cc2-c2ccn3nc(NC(=O)C4CC4)cc3c2)C1` the inhibition was 12% (CDK5 with p35; enzyme activity; 1 µM).
